In the M2OR odorant receptor database:

How the values were obtained:
Details in all cases: stereoisomer not certain
OR3A4P (Homo sapiens) = biological target: T1, OR3A4P (Homo sapiens) (UniProt P47883)
T1 sequence (whole entry): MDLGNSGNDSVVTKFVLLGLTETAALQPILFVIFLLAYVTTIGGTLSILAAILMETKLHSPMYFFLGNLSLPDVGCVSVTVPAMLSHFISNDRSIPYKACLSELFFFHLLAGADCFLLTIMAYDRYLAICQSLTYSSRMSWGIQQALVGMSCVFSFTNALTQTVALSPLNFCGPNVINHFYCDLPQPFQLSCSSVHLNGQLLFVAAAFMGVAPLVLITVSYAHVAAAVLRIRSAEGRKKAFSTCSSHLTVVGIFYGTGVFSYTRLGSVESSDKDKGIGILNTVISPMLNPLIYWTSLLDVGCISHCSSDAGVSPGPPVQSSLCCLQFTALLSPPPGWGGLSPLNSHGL
In short: (§1)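 Transient luciferase assays in mammalian cell lines were common, though methods varied by source. The values come from published papers and their supplementary material, with extra details from the original authors when needed. Responsive refers to a measured signal the original authors judged statistically different from baseline, and non-responsive (inactive) to the remainder.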

OR4A15 (Homo sapiens) = OR4A15 (Homo sapiens) (UniProt Q8NGL6)
In short: as §1

OR4A16 (Homo sapiens) = biological target: T2, OR4A16 (Homo sapiens) (UniProt Q8NH70)
T2 sequence (whole entry): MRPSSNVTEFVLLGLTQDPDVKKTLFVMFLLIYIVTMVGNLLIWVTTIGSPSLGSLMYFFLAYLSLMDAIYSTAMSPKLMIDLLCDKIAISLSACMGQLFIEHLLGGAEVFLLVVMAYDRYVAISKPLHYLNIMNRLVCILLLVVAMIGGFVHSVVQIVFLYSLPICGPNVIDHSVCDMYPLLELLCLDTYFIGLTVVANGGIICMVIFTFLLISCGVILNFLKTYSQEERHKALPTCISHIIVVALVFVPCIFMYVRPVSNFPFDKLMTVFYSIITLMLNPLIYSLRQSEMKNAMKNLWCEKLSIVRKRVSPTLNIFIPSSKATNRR
In short: as §1

OR4A47 (Homo sapiens) = biological target: T3, OR4A47 (Homo sapiens) (UniProt Q6IF82)
T3 sequence (whole entry): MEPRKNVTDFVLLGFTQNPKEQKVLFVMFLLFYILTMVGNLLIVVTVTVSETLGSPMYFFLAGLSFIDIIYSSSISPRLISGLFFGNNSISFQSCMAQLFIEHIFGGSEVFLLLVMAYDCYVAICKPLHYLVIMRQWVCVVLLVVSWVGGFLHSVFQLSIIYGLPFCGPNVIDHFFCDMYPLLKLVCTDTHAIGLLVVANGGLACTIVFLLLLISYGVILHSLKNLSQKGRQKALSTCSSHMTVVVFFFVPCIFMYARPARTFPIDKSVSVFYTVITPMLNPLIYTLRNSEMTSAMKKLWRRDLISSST
In short: as §1

OR4A5 (Homo sapiens) = biological target: T4, OR4A5 (Homo sapiens) (UniProt Q8NH83)
T4 sequence (whole entry): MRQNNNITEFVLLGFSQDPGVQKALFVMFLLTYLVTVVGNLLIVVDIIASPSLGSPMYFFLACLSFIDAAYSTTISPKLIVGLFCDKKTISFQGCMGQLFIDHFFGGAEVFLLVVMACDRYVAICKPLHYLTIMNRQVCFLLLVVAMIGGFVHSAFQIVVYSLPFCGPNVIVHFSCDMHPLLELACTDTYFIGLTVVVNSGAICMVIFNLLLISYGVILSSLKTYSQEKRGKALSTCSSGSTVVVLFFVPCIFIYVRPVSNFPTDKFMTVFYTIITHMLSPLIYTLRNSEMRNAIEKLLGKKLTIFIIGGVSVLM
In short: as §1

OR4B1 (Homo sapiens) = biological target: T5, OR4B1 (Homo sapiens) (UniProt Q8NGF8)
T5 sequence (whole entry): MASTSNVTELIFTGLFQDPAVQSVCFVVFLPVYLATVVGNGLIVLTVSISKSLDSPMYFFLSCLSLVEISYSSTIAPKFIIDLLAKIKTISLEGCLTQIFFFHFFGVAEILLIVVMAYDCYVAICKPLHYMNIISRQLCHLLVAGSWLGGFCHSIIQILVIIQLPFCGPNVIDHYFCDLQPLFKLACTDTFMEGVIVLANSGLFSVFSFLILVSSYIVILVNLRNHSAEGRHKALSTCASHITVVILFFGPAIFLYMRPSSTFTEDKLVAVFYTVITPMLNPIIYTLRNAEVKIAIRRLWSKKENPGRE
In short: as §1

OR4C11 (Homo sapiens) = biological target: T6, OR4C11 (Homo sapiens) (UniProt Q6IEV9)
T6 sequence (whole entry): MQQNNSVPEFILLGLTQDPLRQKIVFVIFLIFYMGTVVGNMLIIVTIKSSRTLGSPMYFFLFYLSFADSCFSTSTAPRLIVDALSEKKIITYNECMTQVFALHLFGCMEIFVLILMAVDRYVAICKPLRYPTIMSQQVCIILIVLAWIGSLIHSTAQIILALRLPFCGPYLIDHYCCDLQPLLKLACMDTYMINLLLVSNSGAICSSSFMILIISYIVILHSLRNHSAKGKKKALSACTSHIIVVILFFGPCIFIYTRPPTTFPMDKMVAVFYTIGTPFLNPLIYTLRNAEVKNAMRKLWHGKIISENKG
In short: as §1

OR4C12 (Homo sapiens) = OR4C12 (Homo sapiens) (UniProt Q96R67)
In short: as §1

OR4C13 (Homo sapiens) = OR4C13 (Homo sapiens) (UniProt Q8NGP0)
In short: as §1

OR4C15 (Homo sapiens) = OR4C15 (Homo sapiens) (UniProt Q8NGM1)
In short: as §1

OR4C16 (Homo sapiens) = biological target: T7, OR4C16 (Homo sapiens) (UniProt Q8NGL9)
T7 sequence (whole entry): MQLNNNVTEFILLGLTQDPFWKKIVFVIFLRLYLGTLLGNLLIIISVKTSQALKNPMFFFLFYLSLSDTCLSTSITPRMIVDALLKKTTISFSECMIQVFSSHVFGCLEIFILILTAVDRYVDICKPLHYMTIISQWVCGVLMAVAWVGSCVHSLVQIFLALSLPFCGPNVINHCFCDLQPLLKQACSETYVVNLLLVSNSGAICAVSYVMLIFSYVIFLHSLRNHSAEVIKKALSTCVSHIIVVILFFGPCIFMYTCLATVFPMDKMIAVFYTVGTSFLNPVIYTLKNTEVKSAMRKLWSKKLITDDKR
In short: as §1

OR4C3 (Homo sapiens) = OR4C3 (Homo sapiens) (UniProt Q8NH37)
In short: as §1

OR4C45 (Homo sapiens) [1] = biological target: T8, OR4C45 (Homo sapiens) (UniProt A6NMZ5)
T8 sequence (whole entry): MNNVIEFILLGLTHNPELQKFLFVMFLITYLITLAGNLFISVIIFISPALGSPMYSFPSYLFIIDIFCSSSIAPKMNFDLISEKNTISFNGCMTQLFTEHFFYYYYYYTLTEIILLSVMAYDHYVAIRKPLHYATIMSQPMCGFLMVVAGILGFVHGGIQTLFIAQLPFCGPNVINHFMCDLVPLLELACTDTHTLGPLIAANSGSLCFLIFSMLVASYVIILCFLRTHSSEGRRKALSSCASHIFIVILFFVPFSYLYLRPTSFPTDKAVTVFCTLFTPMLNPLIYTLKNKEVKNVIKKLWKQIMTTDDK
In short: as §1

OR4C46 (Homo sapiens) = OR4C46 (Homo sapiens) (UniProt A6NHA9)
In short: as §1

OR4C5 (Homo sapiens) = OR4C5 (Homo sapiens) (UniProt Q8NGB2)
In short: as §1

OR4C6 (Homo sapiens) = OR4C6 (Homo sapiens) (UniProt Q8NH72)
In short: as §1

OR3A3 T48I L132F = test system: T9, OR3A3 T48I L132F
T9 sequence (whole entry): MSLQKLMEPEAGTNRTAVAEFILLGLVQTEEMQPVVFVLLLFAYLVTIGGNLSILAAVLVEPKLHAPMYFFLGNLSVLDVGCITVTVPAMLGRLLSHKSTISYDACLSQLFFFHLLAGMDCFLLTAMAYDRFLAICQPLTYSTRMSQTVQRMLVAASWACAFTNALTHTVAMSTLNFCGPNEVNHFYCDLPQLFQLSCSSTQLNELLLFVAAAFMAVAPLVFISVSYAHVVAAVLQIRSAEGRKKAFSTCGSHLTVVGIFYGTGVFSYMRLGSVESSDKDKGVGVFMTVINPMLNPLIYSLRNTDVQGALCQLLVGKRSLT
In short: as §1

OR4C3 = test system: OR4C3
In short: as §1

OR4C45 (Homo sapiens) [2] = biological target: OR4C45 (Homo sapiens) (UniProt A6NMZ5); remark: listed apart in the source
In short: as §1
Target sequence in this assay (A6NMZ5 whole entry): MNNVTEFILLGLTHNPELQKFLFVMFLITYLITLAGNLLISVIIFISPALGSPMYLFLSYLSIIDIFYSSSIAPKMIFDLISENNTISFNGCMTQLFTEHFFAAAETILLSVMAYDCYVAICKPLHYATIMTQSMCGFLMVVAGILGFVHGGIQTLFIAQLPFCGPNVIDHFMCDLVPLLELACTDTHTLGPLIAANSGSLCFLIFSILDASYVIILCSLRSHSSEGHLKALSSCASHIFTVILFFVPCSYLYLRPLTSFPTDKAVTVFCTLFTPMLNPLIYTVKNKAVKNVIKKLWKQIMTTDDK

Sequence of OR4C3 (as listed by the source): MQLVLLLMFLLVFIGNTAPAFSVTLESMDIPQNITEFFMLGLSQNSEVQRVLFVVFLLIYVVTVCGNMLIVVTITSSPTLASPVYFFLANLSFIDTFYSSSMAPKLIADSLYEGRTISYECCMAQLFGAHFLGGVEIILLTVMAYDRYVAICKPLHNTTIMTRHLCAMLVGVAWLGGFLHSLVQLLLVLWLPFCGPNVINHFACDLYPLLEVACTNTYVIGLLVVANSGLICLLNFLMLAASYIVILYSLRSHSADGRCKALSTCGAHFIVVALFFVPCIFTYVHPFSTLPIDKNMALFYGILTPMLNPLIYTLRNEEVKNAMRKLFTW
Sequence of OR4C46 (Homo sapiens) (A6NHA9 whole entry): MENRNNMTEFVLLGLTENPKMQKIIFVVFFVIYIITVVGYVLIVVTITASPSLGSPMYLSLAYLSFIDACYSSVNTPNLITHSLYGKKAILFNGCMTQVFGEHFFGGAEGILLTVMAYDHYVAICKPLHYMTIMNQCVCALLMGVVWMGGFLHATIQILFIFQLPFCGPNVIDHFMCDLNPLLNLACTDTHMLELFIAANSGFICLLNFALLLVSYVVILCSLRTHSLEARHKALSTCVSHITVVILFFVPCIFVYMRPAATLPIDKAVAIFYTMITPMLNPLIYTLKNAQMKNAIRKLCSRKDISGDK
Sequence of OR4C5 (Homo sapiens) (Q8NGB2 whole entry): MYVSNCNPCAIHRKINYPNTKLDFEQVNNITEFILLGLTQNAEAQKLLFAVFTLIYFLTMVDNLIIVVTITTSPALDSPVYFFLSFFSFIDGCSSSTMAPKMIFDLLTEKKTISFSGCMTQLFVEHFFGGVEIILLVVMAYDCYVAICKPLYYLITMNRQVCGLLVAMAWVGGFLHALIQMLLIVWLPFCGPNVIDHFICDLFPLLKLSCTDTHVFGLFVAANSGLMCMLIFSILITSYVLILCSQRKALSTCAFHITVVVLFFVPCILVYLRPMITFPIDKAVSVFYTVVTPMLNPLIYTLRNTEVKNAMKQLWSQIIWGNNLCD
Sequence of OR4C12 (Homo sapiens) (Q96R67 whole entry): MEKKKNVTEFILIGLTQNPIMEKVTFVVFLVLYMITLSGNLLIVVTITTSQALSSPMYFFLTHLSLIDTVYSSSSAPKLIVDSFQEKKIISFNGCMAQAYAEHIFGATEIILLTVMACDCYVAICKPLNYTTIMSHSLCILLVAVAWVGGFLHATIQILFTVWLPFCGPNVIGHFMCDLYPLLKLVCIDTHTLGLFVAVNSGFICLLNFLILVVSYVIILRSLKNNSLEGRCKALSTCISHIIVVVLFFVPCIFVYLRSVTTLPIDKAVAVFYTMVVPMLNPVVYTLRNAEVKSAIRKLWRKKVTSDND
Sequence of OR4C13 (Homo sapiens) (Q8NGP0 whole entry): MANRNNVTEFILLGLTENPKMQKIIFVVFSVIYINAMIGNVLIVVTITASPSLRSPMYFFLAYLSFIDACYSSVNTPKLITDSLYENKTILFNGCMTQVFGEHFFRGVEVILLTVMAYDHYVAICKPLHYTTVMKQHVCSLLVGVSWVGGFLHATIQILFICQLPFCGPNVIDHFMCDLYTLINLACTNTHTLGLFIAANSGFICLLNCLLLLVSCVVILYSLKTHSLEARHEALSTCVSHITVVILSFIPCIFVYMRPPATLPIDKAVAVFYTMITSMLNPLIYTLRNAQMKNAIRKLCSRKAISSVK
Sequence of OR4A15 (Homo sapiens) (Q8NGL6 whole entry): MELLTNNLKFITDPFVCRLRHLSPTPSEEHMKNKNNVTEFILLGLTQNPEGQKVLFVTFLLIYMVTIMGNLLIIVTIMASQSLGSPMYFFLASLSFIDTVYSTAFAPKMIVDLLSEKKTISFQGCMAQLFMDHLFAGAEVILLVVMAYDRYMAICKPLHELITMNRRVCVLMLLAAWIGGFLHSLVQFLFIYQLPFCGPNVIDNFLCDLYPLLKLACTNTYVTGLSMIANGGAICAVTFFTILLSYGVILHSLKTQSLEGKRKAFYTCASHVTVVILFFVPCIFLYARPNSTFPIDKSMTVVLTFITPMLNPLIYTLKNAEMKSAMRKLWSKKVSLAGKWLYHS
Sequence of OR4C6 (Homo sapiens) (Q8NH72 whole entry): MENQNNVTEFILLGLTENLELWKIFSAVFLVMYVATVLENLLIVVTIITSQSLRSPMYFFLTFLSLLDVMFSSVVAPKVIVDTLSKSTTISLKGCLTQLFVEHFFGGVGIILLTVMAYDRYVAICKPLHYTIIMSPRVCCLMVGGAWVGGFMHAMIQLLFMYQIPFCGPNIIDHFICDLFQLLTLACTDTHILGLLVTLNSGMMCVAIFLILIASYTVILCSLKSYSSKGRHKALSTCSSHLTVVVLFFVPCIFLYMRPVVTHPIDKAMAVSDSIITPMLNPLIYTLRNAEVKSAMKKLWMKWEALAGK
Sequence of OR4C3 (Homo sapiens) (Q8NH37 whole entry): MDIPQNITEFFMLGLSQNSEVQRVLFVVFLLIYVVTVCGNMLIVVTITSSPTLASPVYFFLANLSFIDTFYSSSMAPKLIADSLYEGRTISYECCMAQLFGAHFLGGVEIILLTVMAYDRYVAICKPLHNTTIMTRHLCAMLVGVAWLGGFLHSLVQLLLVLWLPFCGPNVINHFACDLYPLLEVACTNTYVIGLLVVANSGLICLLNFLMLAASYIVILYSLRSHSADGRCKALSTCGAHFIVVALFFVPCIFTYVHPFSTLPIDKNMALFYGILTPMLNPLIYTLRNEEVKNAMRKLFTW
Sequence of OR4C15 (Homo sapiens) (Q8NGM1 whole entry): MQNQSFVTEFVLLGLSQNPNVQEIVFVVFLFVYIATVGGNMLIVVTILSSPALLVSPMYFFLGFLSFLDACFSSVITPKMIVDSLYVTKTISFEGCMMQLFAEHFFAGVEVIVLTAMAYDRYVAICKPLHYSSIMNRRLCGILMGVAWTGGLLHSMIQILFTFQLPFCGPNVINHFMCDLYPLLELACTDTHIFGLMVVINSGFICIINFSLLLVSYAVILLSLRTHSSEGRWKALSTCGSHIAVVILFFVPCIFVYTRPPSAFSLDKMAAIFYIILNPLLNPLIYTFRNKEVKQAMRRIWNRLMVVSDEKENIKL

SMILES	odorant receptor agonist call (OR3A4P (Homo sapiens))	odorant receptor agonist call (OR4A15 (Homo sapiens))	odorant receptor agonist call (OR4A16 (Homo sapiens))	odorant receptor agonist call (OR4A47 (Homo sapiens))	odorant receptor agonist call (OR4A5 (Homo sapiens))	odorant receptor agonist call (OR4B1 (Homo sapiens))	odorant receptor agonist call (OR4C11 (Homo sapiens))	odorant receptor agonist call (OR4C12 (Homo sapiens))	odorant receptor agonist call (OR4C13 (Homo sapiens))	odorant receptor agonist call (OR4C15 (Homo sapiens))	odorant receptor agonist call (OR4C16 (Homo sapiens))	odorant receptor agonist call (OR4C3 (Homo sapiens))	odorant receptor agonist call (OR4C45 (Homo sapiens) [1])	odorant receptor agonist call (OR4C46 (Homo sapiens))	odorant receptor agonist call (OR4C5 (Homo sapiens))	odorant receptor agonist call (OR4C6 (Homo sapiens))	odorant receptor agonist call (OR3A3 T48I L132F)	odorant receptor agonist call (OR4C3)	odorant receptor agonist call (OR4C45 (Homo sapiens) [2])
CCCCCC(S)C(C)CO (stereo not drawn)	inactive	inactive	active	inactive	inactive	inactive	inactive	inactive	inactive	inactive	inactive	inactive	inactive	inactive	inactive	inactive	–	–	–
CCC1OC(C)=C(O)C1=O (stereo not drawn)	–	inactive	inactive	inactive	inactive	inactive	inactive	inactive	inactive	–	inactive	–	–	inactive	inactive	inactive	inactive	inactive	inactive
CCCCCCC=CCCC=O	–	inactive	inactive	inactive	inactive	inactive	inactive	inactive	inactive	inactive	inactive	inactive	inactive	inactive	inactive	inactive	inactive	–	–
CC(C)=CCCC(C)=CCO	–	–	–	–	–	–	–	–	–	–	–	–	–	–	–	–	–	inactive	–
CC1=C(O)C(=O)C(C)O1 (stereo not drawn)	–	inactive	inactive	inactive	inactive	inactive	inactive	inactive	inactive	–	inactive	–	–	inactive	inactive	inactive	inactive	inactive	inactive
